The source made the active and inactive calls. The rule behind the calls is not given here.
Columns and labels:
hERG = hERG (Homo sapiens, UniProt Q12809); assay: Blockade of current at hERG expressed in HEK293 cells at 3 ug/mL; assay type: cell-based; conditions: HEK293 cells that express hERG
How it was run: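 hERG stably expressed in HEK293 cells; whole-cell voltage clamp. Pipette: K aspartate/KCl/EGTA/MgATP, pH 7.3. Bath: NaCl-based HEPES, pH 7.4. Compound dissolved in DMSO (≤0.1%), one concentration per cell. Steps to -25 to +50 mV for 3 s, then -50 mV for 4 s, from -80 mV every 15 s; tail current measured against DMSO vehicle.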

[1] = Bioavailability in dog at 1 mg/kg, po; assay type: ADME, organism-based, Canis lupus familiaris; conditions: in vivo
How it was run: (§1)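 Single 1 mg/kg dose given iv, sc or orally to Sprague-Dawley rats, dogs and monkeys; plasma concentrations followed over time (mean ± SEM, n = 3). Cmax, AUC, half-life, clearance and bioavailability calculated from the curves.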

[2] = AUC in monkey at 1 mg/kg, po; assay type: ADME, organism-based, Macaca mulatta; parameters: dose 1 mg/kg, route oral; conditions: rhesus monkey, plasma; how it was run: as §1
[3] = Half life in dog at 1 mg/kg, po; assay type: ADME, organism-based, Canis lupus familiaris; parameters: dose 1 mg/kg, route oral; conditions: in vivo; how it was run: as §1
[4] = Agonist activity at ferret D4 receptor in HEK293 cells coexpressing G-alpha-qo5 by FLIPR relative to dopamine; assay type: functional, Mustela putorius furo
D(4) dopamine receptor [5] = target: T1, D(4) dopamine receptor (Homo sapiens, UniProt P21917); assay: Agonist activity at human D4.4 receptor in HEK293 cells coexpressing G-alpha-qo5 by FLIPR; assay type: functional, cell-based
T1 sequence (P21917 whole entry): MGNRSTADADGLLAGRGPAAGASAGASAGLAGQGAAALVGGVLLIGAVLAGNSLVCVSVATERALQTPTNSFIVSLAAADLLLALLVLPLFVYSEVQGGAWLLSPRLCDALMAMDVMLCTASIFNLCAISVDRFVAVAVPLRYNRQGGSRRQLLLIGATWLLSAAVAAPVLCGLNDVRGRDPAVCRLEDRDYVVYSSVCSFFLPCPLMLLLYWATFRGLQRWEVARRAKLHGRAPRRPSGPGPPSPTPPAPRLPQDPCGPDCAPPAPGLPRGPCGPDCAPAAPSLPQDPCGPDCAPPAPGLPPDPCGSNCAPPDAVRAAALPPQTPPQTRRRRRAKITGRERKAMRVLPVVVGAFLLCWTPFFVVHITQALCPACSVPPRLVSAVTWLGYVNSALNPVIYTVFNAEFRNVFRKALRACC

D(2) dopamine receptor = D(2) dopamine receptor (Homo sapiens, UniProt P14416); assay: Agonist activity at human D2 receptor in HEK293 cells coexpressing G-alpha-qo5 by FLIPR relative to dopamine upto 10 uM; assay type: functional, cell-based
Chain of D(2) dopamine receptor (P14416 whole entry): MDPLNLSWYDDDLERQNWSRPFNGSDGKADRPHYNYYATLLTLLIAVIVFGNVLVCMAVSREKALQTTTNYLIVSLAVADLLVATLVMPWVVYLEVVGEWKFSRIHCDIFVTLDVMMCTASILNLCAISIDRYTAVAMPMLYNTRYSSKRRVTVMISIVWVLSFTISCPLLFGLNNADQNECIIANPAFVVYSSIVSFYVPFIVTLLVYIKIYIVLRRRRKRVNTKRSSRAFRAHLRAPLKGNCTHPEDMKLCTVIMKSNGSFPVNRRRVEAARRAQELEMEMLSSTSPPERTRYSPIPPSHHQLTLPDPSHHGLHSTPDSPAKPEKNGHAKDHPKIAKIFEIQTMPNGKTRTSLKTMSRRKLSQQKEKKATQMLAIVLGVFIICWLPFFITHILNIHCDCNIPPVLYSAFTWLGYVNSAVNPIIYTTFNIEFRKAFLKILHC
How it was run: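 Ca2+ flux by FLIPR in HEK cells cotransfected with the D2 receptor (human, ferret or rat) plus chimeric G protein Gqo5.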

[6] = target: cGMP-dependent 3',5'-cyclic phosphodiesterase (Homo sapiens) (UniProt O00408); assay: Activity at PDE2 at 10 uM
Chain of cGMP-dependent 3',5'-cyclic phosphodiesterase (Homo sapiens) (O00408 whole entry): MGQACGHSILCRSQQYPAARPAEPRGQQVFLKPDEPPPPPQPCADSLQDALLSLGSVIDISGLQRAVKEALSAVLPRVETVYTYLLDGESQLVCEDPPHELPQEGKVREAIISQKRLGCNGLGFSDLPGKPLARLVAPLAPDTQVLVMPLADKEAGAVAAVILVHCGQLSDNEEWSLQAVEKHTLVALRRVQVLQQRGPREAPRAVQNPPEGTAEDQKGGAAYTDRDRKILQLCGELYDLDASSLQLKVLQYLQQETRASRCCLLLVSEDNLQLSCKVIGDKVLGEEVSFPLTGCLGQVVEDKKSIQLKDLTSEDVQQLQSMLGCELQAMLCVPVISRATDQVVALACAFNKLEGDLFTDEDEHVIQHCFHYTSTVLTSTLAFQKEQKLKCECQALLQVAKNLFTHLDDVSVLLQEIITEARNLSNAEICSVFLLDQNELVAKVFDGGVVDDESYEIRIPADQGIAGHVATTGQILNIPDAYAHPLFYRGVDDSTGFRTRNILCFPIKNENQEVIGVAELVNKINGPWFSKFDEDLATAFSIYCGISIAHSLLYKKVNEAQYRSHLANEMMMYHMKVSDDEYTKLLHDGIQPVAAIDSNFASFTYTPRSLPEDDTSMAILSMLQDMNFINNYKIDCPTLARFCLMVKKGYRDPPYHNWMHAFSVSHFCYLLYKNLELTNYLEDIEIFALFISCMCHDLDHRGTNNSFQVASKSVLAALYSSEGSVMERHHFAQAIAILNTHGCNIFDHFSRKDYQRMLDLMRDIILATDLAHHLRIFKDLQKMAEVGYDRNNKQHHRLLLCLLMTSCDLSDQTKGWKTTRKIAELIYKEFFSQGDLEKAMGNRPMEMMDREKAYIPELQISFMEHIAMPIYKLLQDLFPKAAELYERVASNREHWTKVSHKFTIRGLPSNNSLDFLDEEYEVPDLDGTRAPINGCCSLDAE
How it was run: (§2)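 Broad selectivity panel (over 70 receptors, ion channels and neuronal receptors, PDE1-6 included) run at a single 10 µM concentration.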

[7] = target: Phosphodiesterase 6 (Homo sapiens) (UniProt Q13956+P18545+P35913+O43924+P16499+P51160); assay: Activity at PDE6 at 10 uM; assay type: protein assay; how it was run: as §2
[8] = Effect on canine cardiac Purkinje fiber repolarization measured as prolongation of action potential duration at 3 ug/mL; assay type: functional, Canis lupus familiaris
How it was run: (§3)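 Canine Purkinje fibers impaled with 3 M KCl microelectrodes. Fibers accepted with resting potential below -80 mV and APD 300-500 ms. Paced at BCL 2 s, then 800 and 400 ms. Two ascending concentrations applied, each after 25 min equilibration. APD90 measured at all three rates.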

[9] = Plasma clearance in iv dosed dog; assay type: ADME, organism-based, Canis lupus familiaris; how it was run: as §1
D(4) dopamine receptor [10] = target: T1, D(4) dopamine receptor; assay: Displacement of [3H]A369508 from human D4 receptor expressed in HEK293 cell membrane; assay type: cell membranes
[11] = Effect on canine cardiac Purkinje fiber repolarization measured as prolongation of action potential duration at 1 ug/mL; assay type: functional, Canis lupus familiaris; how it was run: as §3
[12] = AUC in rat at 1 mg/kg, po; assay type: ADME, organism-based; parameters: dose 1 mg/kg, route oral; conditions: plasma; how it was run: as §1
[13] = Plasma clearance in iv dosed rat; assay type: ADME, organism-based; how it was run: as §1
[14] = AUC in rat at 1 mg/kg, sc; assay type: ADME, organism-based; parameters: dose 1 mg/kg, route subcutaneous; conditions: plasma; how it was run: as §1

Chain of hERG (Q12809 whole entry): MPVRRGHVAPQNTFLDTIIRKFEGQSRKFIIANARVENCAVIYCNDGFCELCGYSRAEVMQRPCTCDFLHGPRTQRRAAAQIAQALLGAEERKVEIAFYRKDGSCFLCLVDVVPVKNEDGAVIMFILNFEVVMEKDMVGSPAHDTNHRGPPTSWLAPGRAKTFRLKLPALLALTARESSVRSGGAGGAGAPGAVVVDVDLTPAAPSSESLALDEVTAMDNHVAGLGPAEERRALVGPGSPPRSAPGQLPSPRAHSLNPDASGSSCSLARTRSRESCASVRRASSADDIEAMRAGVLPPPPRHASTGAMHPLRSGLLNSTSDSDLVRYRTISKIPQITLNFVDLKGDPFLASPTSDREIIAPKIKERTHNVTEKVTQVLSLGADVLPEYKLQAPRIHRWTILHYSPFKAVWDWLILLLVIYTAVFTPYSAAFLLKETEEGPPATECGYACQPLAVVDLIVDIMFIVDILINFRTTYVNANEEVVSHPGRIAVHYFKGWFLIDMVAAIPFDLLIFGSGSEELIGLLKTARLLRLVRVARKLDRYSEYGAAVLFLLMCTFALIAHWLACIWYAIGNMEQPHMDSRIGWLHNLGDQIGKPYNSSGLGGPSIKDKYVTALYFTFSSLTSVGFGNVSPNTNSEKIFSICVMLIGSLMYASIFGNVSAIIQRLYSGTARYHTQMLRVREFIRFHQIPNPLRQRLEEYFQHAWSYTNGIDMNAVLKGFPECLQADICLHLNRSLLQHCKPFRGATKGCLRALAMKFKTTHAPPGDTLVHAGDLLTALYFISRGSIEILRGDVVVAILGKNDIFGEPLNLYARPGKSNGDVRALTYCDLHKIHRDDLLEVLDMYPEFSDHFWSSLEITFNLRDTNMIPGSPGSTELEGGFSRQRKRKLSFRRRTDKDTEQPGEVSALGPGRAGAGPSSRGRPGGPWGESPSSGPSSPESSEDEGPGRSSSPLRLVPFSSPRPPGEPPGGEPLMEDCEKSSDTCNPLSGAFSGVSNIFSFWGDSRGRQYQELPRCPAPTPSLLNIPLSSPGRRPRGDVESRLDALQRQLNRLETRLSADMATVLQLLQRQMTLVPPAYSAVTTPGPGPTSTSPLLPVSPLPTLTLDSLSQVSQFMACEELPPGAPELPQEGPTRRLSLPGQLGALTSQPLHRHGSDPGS

Cc1cccc(C(=O)NCN2CCC(c3cccc[n+]3[O-])CC2)c1
inhibition at 3 ug/mL (hERG): 14.5%
bioavailability [1]: 85%
AUC [2]: 2280 ng·h/mL
half-life [3]: 2.1 h
Efficacy [4]: 76%
EC50 (D(4) dopamine receptor [5]): 89 nM
Activity (D(2) dopamine receptor): inactive
Activity [6]: inactive
Activity [7]: inactive
Activity [8]: 4.3%
clearance [9]: 3.33 mL/min/kg
Ki (D(4) dopamine receptor [10]): 1440 nM
Activity [11]: 0.6%
AUC [12]: 922 ng·h/mL
clearance [13]: 12.3 mL/min/kg
AUC [14]: 1140 ng·h/mL

— ChEMBL document CHEMBL1137302 (J Med Chem, 2006)
